An excerpt weighted towards active compounds, which were near 3.3% of everything screened.
ROMK primary: human ROMK K+ channel modulation, primary screen; Tet-inducible ROMK, thallium flux fluorescence; actives lie on both sides; B-score at 10 µM; 130,000 tested, 2% active; AID 1918;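 active = signal ratio slope over the read window, or its plate-corrected B-score, at least 3 SD from the plate mean, either direction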;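 note: B-score of the F/F0 ratio slope over 7 to 12 s after thallium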
ABCB1 inh: human ABCB1 inhibition, ABCG2 as counter-screen | P08183 | inhibition, % at 6.6 µM | AID 1326 | 190,000 tested, 0.067% active | CCRF-Adr cells, JC-1 efflux, flow cytometry; in the data active = inhibition above about 40%;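 note: 0% = vehicle and 100% = reference inhibitor; higher value means more JC-1 retained so stronger ABCB1 efflux block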
ABCG2 block: inhibitors of human ABCG2 transporter, ABCB1 counter-screen. IgMXP3 cells, JC-1 efflux, flow cytometry. inhibition, % at 6.6 µM. 190,000 tested, 0.1% active;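 active = inhibition above 80%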;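 note: 0% = DMSO and 100% = nicardipine control wells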
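Test system: IgMXP3 (ABCG2) plus far-red-tagged CCRF-Adr (ABCB1) cells. Reagent: JC-1 dye as substrate. Timing: 10 min exposure at 25 °C with rotation, no wash. Measured by: flow cytometric JC-1 green MFI at 530 nm. Read-out: percent efflux inhibition, scaled nicardipine 100% to DMSO 0%. Control set: nicardipine and DMSO wells.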
KCC2 mod: modulators of human KCC2 chloride dependent transport. KCC2 cells, thallium flux FluoZin-2 fluorescence. B-score of Tl+ flux slope (higher = more flux/activation; lower = inhibition) at 10 µM. 190,000 tested, 2.2% active;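 active = thallium flux slope and its plate-corrected score both differing from the plate sample mean at a set confidence after two filtering rounds, in either direction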;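 note: slope of fluorescence scaled to starting intensity during 10 to 20 s after thallium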
PMI act satM6P: increases human PMI activity with near-saturating mannose 6-phosphate; P34949; coupled PMI enzyme assay, resazurin fluorescence, 20 min; active compounds read high; 1 = untreated enzyme, 0 = substrate-free blank; activation factor at 20 µM; 190,000 tested, 0.34% active; AID 1216;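 active = activation factor of 2 or more at 20 µM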
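test system = human PMI in coupled enzyme assay | medium = HEPES-buffered pH 7.4 with magnesium and detergent | also added = 1.0 mM mannose-6-phosphate substrate with 0.22 mM NADP+ | compound = 20 µM single dose | times = 20 min incubation at room temperature | measured by = resorufin fluorescence (Ex 544/Em 590 nm) from resazurin via diaphorase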
PMI act: activators of human phosphomannose isomerase; purified human PMI, coupled resazurin fluorescence, 20 min; active compounds read high; 1 = vehicle control, 0 substrate-free wells; activation factor at 20 µM; 190,000 tested, 0.005% active;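 active = activation factor of 2 or more at 20 µM, relative to plate controls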
* = called active by the depositor; . = no result given.

SMILES	ROMK primary	ABCB1 inh	ABCG2 block	KCC2 mod	PMI act satM6P	PMI act
S=c1cnc2ccccc2[nH]1	0.94	-1	-2	4.1	2.1*	1.5
CCn1c(=S)[nH]c2scc(-c3cccs3)c2c1=O	13*	-1	-2	60*	1	1.1
O=c1c2c(nc3c(-c4ccccc4)c[nH]n13)CCCC2	.	1	21	2.8*	1	1
COc1ccc(/C=C/C(=O)NCC(=O)N/N=C(/CCC(=O)O)c2ccccc2)cc1	.	.	.	0.022	.	.
N#C/C(=C\c1cccc([N+](=O)[O-])c1)C(=O)NCc1ccc(Cl)cc1	-0.067	1	5	1.4	0.8	1
O=C(Nc1ncn[nH]1)c1cc(S(=O)(=O)Nc2ccc(Cl)cc2)ccc1Cl	0.04	0	2	0	1	1.1
COc1ccc(C2CC23N=C(c2ccccc2)OC3=O)cc1 (centres undefined)	.	0	-1	2.2	1	1
CCCCc1n[nH]c(=S)n1Cc1ccccc1	-1.3	1	5	-0.044	1	1
Cc1cc(=O)[nH]c(N=N/C(=N/Nc2ccc(O)cc2)c2ccccc2)n1	1.2	0	1	-0.043	2.3*	1.9
CC(C)CC(=O)Nc1ccc(-c2nc3ccccc3c(=O)[nH]2)cc1	0.26	1	23	1	1	1
CN1c2ccccc2C(C)(C)C12CCCC(=O)N2 (centres undefined)	.	1	7	1.2	2*	1.4
CCCN(CCC)S(=O)(=O)c1ccc(C(=O)Nc2nnc(CSC)o2)cc1	0.69	-2	11	.	1.1	1.1
CCOc1ccc(OCC)c(NC(=O)CN2CCN(c3cccc(C)c3C)CC2)c1	0.68	5	95*	0.16	1.1	1
CN1CCN(C(=O)NCC23CC4CC(CC(C4)C2)C3)CC1	0.092	1	1	1.2	0.9	0.9
CCc1cc(-c2n[nH]c(=S)n2C(C)c2ccccc2)cs1 (centres undefined)	-0.87	0	2	3.9*	0.8	0.8
O=C(O)c1ccccc1NN=C1CCCCC1	.	0	-1	1.2	2.5*	1.7
Cc1ccc(COn2c(-c3ccc(Cl)cc3)nc3ccc([N+](=O)[O-])cc32)cc1	.	0	10	0.0018	0.9	1
Fc1cccc2sc(Nc3nnc(-c4ccco4)o3)nc12	5.1*	0	0	33*	1	0.8
CC(C)OC(=O)CSc1nc(Cc2ccccc2)nc2ccccc12	0.62	0	-1	-1.2	0.9	0.9
CC/C(=N\NC(=O)c1csc(C)c1C)c1cccs1	.	0	0	1.6	1	1.1
CCOC(=O)Cc1csc(NC(=S)NC(=O)C(C)(C)C)n1	-0.083	0	1	15*	1.1	1
Cc1ccccc1C(=O)NNC(=S)NC(=O)c1ccccc1	2.3*	-1	-3	30*	1.5	1.1
Cc1nc2cc(Cl)c(Cl)cc2n1CCCO	0.0075	.	.	1	.	.
CN(C)c1cccc(C(=O)OCC(=O)NCC2CCCO2)c1 (centres undefined)	.	1	4	-0.02	1	1.1
COc1ccc(-n2c3c(cc(C(=O)NNc4ccccc4)c2=O)C(=O)CC(C)(C)C3)cc1	1.3	0	0	1.7	2.1*	1.7
O=S(=O)(Nc1ccc2c(c1)nc1n2CCN(Cc2ccccc2)C1)c1ccc(F)cc1	.	1	36	-0.62	2.1*	1.6
O=C(NNc1ccccc1Br)C(=O)n1ccc2ccccc21	-0.33	0	6	12*	0.9	0.9

Assay outcomes from PubChem.
